Data set [1] deals with Canis familiaris. The data set is described as follows: Toxicity in Beagle dog assessed as testicular effect administered repeated dose level of 100 mg/kg/day, po administered on days 3, 6 and 8 by hematoxylin and eosin staining-based microscopy. It counts as organism-based, Canis lupus familiaris. Also noted: route oral. The following applies: in vivo. Summed up: (§1)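 Dogs received escalating oral doses of 100, 300 and 1000 mg/kg/day over 8 days (Days 3, 6 and 8 for each dose). Vehicle was 0.5% methylcellulose at 5 mL/kg. Two animals were necropsied at termination, and testes were fixed in modified Davidson's fixative, paraffin-embedded, H&E-stained and examined microscopically.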

Data set [2] concerns Canis familiaris. The data set can be described thus: Toxicity in Beagle dog assessed as testicular effect administered repeated dose level of 300 mg/kg/day, po administered on days 3, 6 and 8 by hematoxylin and eosin staining-based microscopy. It counts as organism-based, Canis lupus familiaris. Further details: route oral; call rule not given here. The following applies: in vivo. Summed up:
as §1

Data set [3] is described as follows: AUC (0 to t) in male Sprague-Dawley rat at 250 mg/kg, po measured on day 14. It counts as ADME, organism-based. Further details: dose 250 mg/kg, route oral. To be noted: plasma. Put shortly: (§2)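 Sprague–Dawley rats, 5 weeks old at arrival, both sexes. Given the compound by oral gavage once daily for 14 days at 0, 250, 500 or 1000 mg/kg/day, with 0.5% methylcellulose as vehicle. Toxicokinetic parameters were determined on Day 1 and Day 14.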

Data set [4] is described as follows: Cmax in female Sprague-Dawley rat at 250 mg/kg, po measured on day 1. Further details: dose 250 mg/kg, route oral. It counts as ADME, organism-based. To be noted: in vivo. Summed up:
as §2

The subject of a further data set is Hepatocyte. The data set can be described thus: Induction of 2-Deoxy-D-[3H]-glucose uptake in rat Hepatocytes using 5.5 mM glucose after 4 hrs by liquid scintillation counting. It counts as functional. Summed up:
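Rat primary hepatocytes, isolated by collagenase liver perfusion, viability over 85%. Cells attached 36 h on collagen I in MEM with 10% FBS, then serum-starved 12 h. Incubated 4 h in serum-free MEM with 5.5 mM glucose and 2-deoxy-D-[3H]-glucose, with or without compound. Washed in ice-cold PBS, lysed in 0.1 N NaOH, scintillation counted, expressed as % increase over control.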

Data set [5] is described as follows: Tmax in female Sprague-Dawley rat at 1000 mg/kg, po measured on day 1. It counts as ADME, organism-based. Also noted: dose 1000 mg/kg, route oral. To be noted: in vivo. Put shortly:
(§3)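 Sprague–Dawley rats of both sexes, 5 weeks old at arrival, received daily oral gavage at 0, 250, 500 or 1000 mg/kg/day for 14 days. Vehicle was 0.5% methylcellulose at 10 mL/kg. Toxicokinetics were taken on Day 1 and Day 14. Necropsy was by Day 15. Testis was fixed in modified Davidson's fixative, paraffin-sectioned and H&E-stained, with histopathology on control and high-dose groups only.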

A short description of data set [6]: Cmax in female Sprague-Dawley rat at 1000 mg/kg, po measured on day 14. Also noted: dose 1000 mg/kg, route oral. The following applies: in vivo. It is filed as ADME, organism-based. Summed up: as §2
The nature of data set [7]: AUC (0 to t) in female Sprague-Dawley rat at 500 mg/kg, po measured on day 14. It counts as ADME, organism-based. Further details: dose 500 mg/kg, route oral. To be noted: plasma. Put shortly: as §2
A short description of data set [8]: Tmax in female Sprague-Dawley rat at 1000 mg/kg, po measured on day 14. It is filed as ADME, organism-based. Also noted: dose 1000 mg/kg, route oral. To be noted: in vivo. Summed up: as §3
A short description of data set [9]: Tmax in male Sprague-Dawley rat at 1000 mg/kg, po measured on day 14. Also noted: dose 1000 mg/kg, route oral. It is filed as ADME, organism-based. To be noted: in vivo. Put shortly: as §3
The target of another data set is T1, Cytochrome P450 1A2 (Homo sapiens, UniProt P05177).
T1 sequence (P05177 whole entry): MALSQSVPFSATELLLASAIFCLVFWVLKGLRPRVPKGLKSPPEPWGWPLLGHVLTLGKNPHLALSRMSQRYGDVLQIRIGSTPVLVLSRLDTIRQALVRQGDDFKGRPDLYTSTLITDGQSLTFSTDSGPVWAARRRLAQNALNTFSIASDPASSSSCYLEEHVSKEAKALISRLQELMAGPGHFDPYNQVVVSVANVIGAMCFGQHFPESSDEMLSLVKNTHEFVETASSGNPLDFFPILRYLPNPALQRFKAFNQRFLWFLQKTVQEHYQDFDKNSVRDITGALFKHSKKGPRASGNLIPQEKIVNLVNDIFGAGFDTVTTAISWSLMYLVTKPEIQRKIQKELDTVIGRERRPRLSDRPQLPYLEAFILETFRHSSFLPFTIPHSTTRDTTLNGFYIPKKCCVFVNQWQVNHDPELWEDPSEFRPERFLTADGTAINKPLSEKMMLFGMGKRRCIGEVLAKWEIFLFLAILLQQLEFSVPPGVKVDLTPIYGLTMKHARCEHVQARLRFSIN
The data set can be described thus: Inhibition of CYP1A2 in human liver microsomes. It counts as ADME. Summed up: (§4)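 Pooled human liver microsomes at 0.25 mg/mL, each with a CYP-selective substrate and test compound up to 25 µM, preincubated at 37 °C. It is stopped on ice with ice-cold acetonitrile and centrifuged, and the supernatant is analysed by LC–MS/MS.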
For orientation: Liver microsomes are vesicles of endoplasmic reticulum, rich in cytochrome P450 enzymes.

Data set [10] in a line: Tmax in Sprague-Dawley rat at 3 mg/kg, iv and 10 mg/kg, po. It is filed as ADME, organism-based. The following applies: in vivo. Summed up:
(§5)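 Male ICR mice and 7-week-old SD rats received a 3 mg/kg iv bolus or a 10 mg/kg oral gavage dose. Plasma was precipitated with 2 volumes of acetonitrile and analysed by HPLC. Parameters came from noncompartmental analysis.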

Data set [11] in a line: Tmax in ICR mouse at 3 mg/kg, iv and 10 mg/kg, po. It counts as ADME, organism-based. To be noted: in vivo. Summed up: as §5
Data set [12] is described as follows: Volume of distribution at steady state in Sprague-Dawley rat at 3 mg/kg, iv and 10 mg/kg, po. It counts as ADME, organism-based. The following applies: in vivo, read-out: Vdss. Put shortly: as §5
Data set [13] can be described thus: Tmax in male Sprague-Dawley rat at 500 mg/kg, po measured on day 14. Further details: dose 500 mg/kg, route oral. It is filed as ADME, organism-based. To be noted: in vivo. Put shortly: as §3
A short description of data set [14]: Tmax in female Sprague-Dawley rat at 250 mg/kg, po measured on day 14. It is filed as ADME, organism-based. To be noted: in vivo. Also noted: dose 250 mg/kg, route oral. Summed up: as §3
For another data set, the target named is T2, Cytochrome P450 2C8 (Homo sapiens, UniProt P10632).
T2 sequence (P10632 whole entry): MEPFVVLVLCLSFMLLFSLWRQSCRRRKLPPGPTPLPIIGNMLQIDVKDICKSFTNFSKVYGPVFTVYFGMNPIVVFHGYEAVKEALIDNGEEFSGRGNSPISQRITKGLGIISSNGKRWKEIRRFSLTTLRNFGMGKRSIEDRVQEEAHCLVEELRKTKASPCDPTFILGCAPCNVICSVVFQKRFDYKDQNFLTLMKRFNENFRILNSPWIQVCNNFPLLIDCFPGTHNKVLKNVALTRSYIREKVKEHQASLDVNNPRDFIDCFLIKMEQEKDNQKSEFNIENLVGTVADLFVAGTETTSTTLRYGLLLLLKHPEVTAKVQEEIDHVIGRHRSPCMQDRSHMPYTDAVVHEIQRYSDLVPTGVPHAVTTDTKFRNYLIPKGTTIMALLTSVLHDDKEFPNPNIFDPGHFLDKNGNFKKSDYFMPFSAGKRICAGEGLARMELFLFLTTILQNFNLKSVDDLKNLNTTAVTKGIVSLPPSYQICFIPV
The data set can be described thus: Inhibition of CYP2C8 in human liver microsomes. It counts as ADME. Summed up: as §4

Data set [15] is described as follows: AUC (0 to t) in female Sprague-Dawley rat at 1000 mg/kg, po measured on day 1. It counts as ADME, organism-based. Also noted: dose 1000 mg/kg, route oral. The following applies: plasma. Summed up: as §2
A short description of data set [16]: Elimination half life in Sprague-Dawley rat at 3 mg/kg, iv and 10 mg/kg, po. It is filed as ADME, organism-based. To be noted: in vivo, read-out: beta t1/2 (converted). Summed up: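 Male ICR mice and 7-week-old SD rats received a 3 mg/kg intravenous bolus or a 10 mg/kg oral gavage dose. Plasma was deproteinized with acetonitrile (2 volumes) and compound measured by HPLC. Parameters came from noncompartmental analysis.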

The subject of a further data set is Rattus norvegicus. The data set is described as follows: Toxicity in Sprague-Dawley rat assessed as seminiferous tubule degeneration at 250 to 1000 mg/kg, po by hematoxylin and eosin staining-based microscopy. It is filed as organism-based. Further details: dose 250-1000 mg/kg, route oral. To be noted: in vivo. Summed up:
as §3

A word on the AUC(0-t): it is exposure summed from dosing to a finite time, without extrapolation to infinity. Low values mean low exposure, high ones high exposure. By Cmax is commonly meant the peak of the concentration-time curve. The Tmax is the time at which the peak concentration occurs.

The structures appear in SMILES notation.

Consider `COCCOCn1ccc(NC(=O)c2cc(Oc3ccc(S(C)(=O)=O)cc3)cc(-c3ncccc3C)c2)n1`, for which the Activity entry with Canis familiaris [1], with Canis familiaris [2] and in the data set with Rattus norvegicus was “Non-toxic” in each case. In addition, the figures for the AUC(0-t) in [3], in [7] and in data set [15] were 8180 ng·h/mL, 16300 ng·h/mL and 29200 ng·h/mL, respectively. Also, the Cmax in [4] amounted to 3450 ng/mL; in data set [6], 5210 ng/mL. Besides, the “fold change (FC)” value in the data set on Hepatocyte came to 2.23. For the same compound, the Tmax in [5] is 2.7 h; in data set [8], 2.7 h; in data set [9] it was 5 h; in data set [10] it was 0.42 h; in data set [11] it was 0.25 h; in data set [13] it was 3 h. The Tmax in [14] turned out to be 1.3 h. The “inhibition (INH)” value at Cytochrome P450 1A2 and at Cytochrome P450 2C8 was “Not Active” each time. The Vd in data set [12] was determined as 0.21 L/kg. Besides, the half-life in data set [16] was 0.3 h.

Values taken from ChEMBL document CHEMBL3232870, “Discovery of 3-(4-methanesulfonylphenoxy)-N-[1-(2-methoxy-ethoxymethyl)-1H-pyrazol-3-yl]-5-(3-methylpyridin-2-yl)-benzamide as a novel glucokinase activator (GKA) for the treatment of type 2 diabetes mellitus” (Bioorg Med Chem, 2014).
